Screening data deposited in PubChem by several laboratories.
Yeast superoxide: yeast age-related superoxide inhibition as caloric restriction mimetic; S. cerevisiae aged cells, superoxide DHE fluorescence; hits give low values; superoxide response (% of plate mean), % at 10 µM; 330,000 tested, 0.18% active;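 active = superoxide response under a set limit, about three screen SD below normal, cut at about 65% in these data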;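 note: yeast aged for seven days with compound at 30 °C before DHE staining; 100% = average MFI of all compound-treated wells on the plate with controls excluded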
IDE cell activ: IDE (human) activation, cell-based | P14735 | activation, % at 5.96 µM | AID 493087 | 340,000 tested, 0.073% active | HEK cells, FAbeta-B cleavage, fluorescence polarization; 0% vehicle, 100% cell-free pure enzyme wells;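 active = activation above the mean of all tested compounds plus 3 SD, set per screening campaign, cut at about 17% in these data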
HDAC3 inhib: blocks human histone deacetylase 3. O15379. recombinant HDAC3, fluorogenic peptide/trypsin coupled, fluorescence. inhibition, % at 8.3 µM. 320,000 tested, 0.15% active. AID 2718; in the data active = inhibition above about 26%, passing the limit was not always enough
Efflux pump inh: inhibitors of Candida antifungal efflux pumps expressed in yeast | S. cerevisiae Candida pump triplex, Nile Red efflux | inhibition, % at 10 µM | 330,000 tested, 0.44% active;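 active = plate passing quality check with inhibition over a set limit, or well fluorescence over plate mean plus 4 SD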;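 note: Nile Red retained in pooled yeast measured as flow cytometry median fluorescence; 0% = buffer negative control and 100% = Enniatin B positive control; higher means more Nile Red kept so more efflux inhibition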
IDE cell inh: inhibits human insulin-degrading enzyme in HEK cells; P14735; FAbetaB cleavage, fluorescence polarization; inhibition, % at 5.59 µM; 320,000 tested, 0.41% active; AID 434962;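 active = percent inhibition above the average of all tested compounds plus 3 SD, set per screening campaign, cut at about 16% in these data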;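 note: IDE supplied by intact live HEK cells; FP after avidin binding of uncleaved biotin substrate so inhibition keeps polarization high; 0% = DMSO wells and 100% = 60 µM reference IDE inhibitor Ii1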
TbMetRS inhib: blocks T. brucei methionyl-tRNA synthetase activity | purified T. brucei MetRS, ATP depletion, Kinase-Glo luminescence | inhibition, % at 11.9 µM | 360,000 tested, 0.4% active;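 active = inhibition above a per-plate cutoff of the control wells' mean inhibition plus 3 SD, cut at about 5.5% in these data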;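 note: 0% = DMSO wells median and 100% = median of wells with control inhibitor compound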
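Assay system: T. brucei methionyl-tRNA synthetase, purified | Medium: HEPES buffer with MgCl2, KCl, DTT, spermine, BSA, pyrophosphatase | Compound: 11.9 µM single point | Incubation: 15 min enzyme-compound preincubation, 2 h reaction, 10 min detection, 25 °C | Measured by: Kinase-Glo luciferase luminescence reporting remaining unconsumed ATP | Measure: % inhibition normalized to control-well medians | Replication: Singlicate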
Numbers without * were called inactive; . = not tested or not shown. Only some compounds are listed: those with a hit (about 1.4% of all), similar ones and a draw of the others.

SMILES | Yeast superoxide | IDE cell activ | HDAC3 inhib | Efflux pump inh | IDE cell inh | TbMetRS inhib
CC(Nc1nc(-c2ccc3c(c2)NC(=O)CO3)cs1)c1ccccc1 (stereo unspecified) | 106 | 2 | 36* | 0 | 5 | 0
O=S(=O)(NCc1ccccc1)c1ccccc1NCCc1ccccc1 | 52* | 5 | . | 0 | . | -1
Cc1cc(C)c2sc(N(CCCN(C)C)C(=O)COc3ccc(Cl)cc3)nc2c1 | 85 | 27* | -6 | 0 | 3 | -1
COc1ccc(S(=O)(=O)N2CCN(C(=O)C3CC(=O)N(c4ccccc4F)C3)CC2)cc1OC (stereo unspecified) | . | -2 | . | . | . | 0
O=C(COC(=O)Cc1ccsc1)Nc1ccc(Cl)c(S(=O)(=O)N2CCOCC2)c1 | 104 | -3 | 0 | 0 | -3 | 0
CC1(C(=O)NS(=O)(=O)c2ccc(F)cc2F)CCN1C(=O)CCc1ccc(Cl)cc1Cl (stereo unspecified) | . | . | . | . | . | 0
CC(C)c1cc(C(=O)N2CCCC(CCC(=O)N3CCN(c4ccccn4)CC3)C2)no1 (stereo unspecified) | 108 | 3 | 1 | 0 | 7 | -2
C=CC[C@@H](CC(=O)N(CCO)Cc1ccccc1)C(=O)N[C@@H](COC(=O)[C@H](CC=C)CC(=O)OC(C)(C)C)Cc1c[nH]c2ccccc12 | 84 | 8 | 33* | 0 | -2 | 0
C#CCCOC(=O)N1C2=NC(C(=O)OC)=C(C(=O)OC)[C@@H]3N(Cc4ccccc4)c4ccccc4[C@]23C[C@H]1C(=O)OC | 98 | -1 | 11 | 0 | -1 | 0
Cn1cc(Br)c(C(=O)NNC(=O)Cc2ccc(Cl)cc2)n1 | 89 | -1 | 2 | 0 | 1 | 0
Cc1cccn2c(=O)c3cc(S(=O)(=O)c4ccccc4)c(=N)n(Cc4ccco4)c3nc12 | 124 | 8 | -65 | 0 | 3 | -2
CCCCCCC(=O)N(O)C1CC(=O)N(Cc2ccccc2)C1=O (stereo unspecified) | 105 | -5 | 78* | 0 | -1 | -1
N#Cc1cccc(C(=O)C(=O)N2CCCN(Cc3ccc(F)cc3)CC2)c1 | . | . | . | . | . | -1
N#CC1=C(N)Oc2cc(N)ccc2C1c1ccccc1F (stereo unspecified) | 115 | -1 | 2 | 0 | 10 | 0
O=C(C(=O)N1CCCCCC1)c1c[nH]c2ccccc12 | 89 | 1 | 5 | 0 | . | 1
CC(=O)N1CCN(c2ccc(S(C)(=O)=O)cc2[N+](=O)[O-])CC1 | 103 | 5 | 0 | 0 | 1 | 0
Cc1ccc(C(=O)Oc2cc(N)n(S(=O)(=O)c3ccc(F)cc3)n2)cc1 | 87 | 0 | -2 | 0 | 4 | 0
c1ccc(CNc2nc(NCc3ccccc3)c3ccccc3n2)cc1 | 91 | 2 | -6 | 0 | -5 | 6.5*
COc1cccc(N=Cc2nc(-c3ccccc3)oc2OC(C)=O)c1 | 78 | 4 | 59* | 0 | -4 | -1
COc1ccc(C(=O)CSc2cc(C)[nH]c(=O)n2)cc1 | 78 | 2 | 61* | 0 | 5 | 0
COc1ccc(NC(=S)NNC(=S)Nc2cccc(C(F)(F)F)c2)cc1 | 81 | -2 | 28* | 0 | 7 | 0
CC1(C)C(/C=C/C=C/C=C/C=C2\N(CCCCS(=O)(=O)O)c3ccc4ccccc4c3C2(C)C)=[N+](CCCCS(=O)(=O)[O-])c2ccc3ccccc3c21 | 84 | -9 | 0 | 0 | 21* | -1
O=C(Oc1ccc(=O)n(-c2ccccc2)n1)c1ccccc1 | 96 | 1 | 81* | 0 | 1 | -1
O=S(=O)(NC1CCC(NS(=O)(=O)c2c(F)cccc2F)CC1)c1ccc2c(c1)OCCO2 (stereo unspecified) | 99 | -3 | 3 | 0 | 7 | 0
C[C@H](CO)N1C[C@H](C)[C@@H](CN(C)Cc2ccccc2)Oc2ccc(NC(=O)CCCCCC(=O)Nc3ccccc3N)cc2C1=O | 100 | 2 | 75* | 0 | 1 | 0
SMILES | Yeast superoxide | IDE cell activ | HDAC3 inhib | Efflux pump inh | IDE cell inh | TbMetRS inhib
O=[N+]([O-])c1ccc(N/N=C/C=C/c2ccco2)cc1 | 87 | -15 | 16 | 0 | 6 | 0
COc1cccc(/C=C2\SC(=S)N(NC(=O)c3ccncc3)C2=O)c1 | 97 | 3 | 9 | 0 | 3 | -2
Cc1[nH]c2ccc(Br)cc2c(=O)c1CN1CCOCC1 | 100 | 3 | -1 | 0 | 4 | 35*
Cc1cc(C)c(S(=O)(=O)ON2C(=O)c3ccccc3C2=O)cc1C | 116 | 2 | 2 | 0 | -4 | 0
CCOc1ccc(-c2cn(-c3ccc(OC)cc3)c(SC)n2)cc1 | 101 | -1 | 2 | 1 | 17* | -1
Cc1cc(Cl)ccc1OCCCC(=O)NO | 103 | 1 | 77* | 0 | 0 | 4
CC(=O)NCc1ccc(S(=O)(=O)N2CCCN(C)CC2)cc1 | 97 | 0 | -5 | 0 | -3 | 0
CC1CCCCC1NC(=O)COc1ccccc1C#N (stereo unspecified) | 86 | -3 | 4 | 0 | -3 | 0
COc1c(C(=O)Nc2ccc3[nH]c(=O)[nH]c3c2)cc2ccccc2c1Br | 91 | 20* | -10 | 0 | -3 | -1
COc1ccc(NC(=O)C2CCCN2C(=O)NC2CCCCC2)c(OC)c1 (stereo unspecified) | 108 | 1 | 6 | 0 | 1 | 0
CN(C)CCNc1ncnc2c1sc1nc(-c3ccccc3)c3c(c12)CCCC3 | 99 | 32* | -2 | 0 | 1 | -1
CCc1cccc(NC(=O)CSC2=NS(=O)(=O)c3ccccc32)c1 | 68 | -2 | 36* | 0 | 2 | 0
COC(=O)[C@@]12C[C@@H](CC(=O)NCc3cccc4ccccc34)C(=O)N(Cc3ccc4c(c3)OCO4)C1=CCC(C)(C)C2 | . | . | . | . | . | -1
CCOC(=O)N1C(=O)[C@@](CC)(c2ccccc2)N1C(=O)OCC | 101 | 0 | 35* | 0 | -1 | 0
CCN1CCS/C1=C/C=C/C1=[N+](CC)CCS1 | 100 | 9 | 36* | 0 | -4 | -1
COc1ccc(C(=O)n2c(-c3ccco3)nc3ccccc32)cc1 | 98 | 4 | 43* | 0 | 3 | -1
COc1ccccc1C(=O)NC(CCSC)C(=O)NNC(=O)c1ccc(F)cc1 (stereo unspecified) | 85 | 3 | -1 | -2 | 1 | 0
CCN(CC)c1ccc(/C=N/N=C(N)N)c(O)c1 | 99 | 18* | 3 | 0 | -2 | 0
N#C/C(=C/c1ccc(Sc2nc3ccccc3[nH]2)o1)c1cccc(Br)c1 | 133 | 4 | 12 | 0 | -6 | 19*
